Source: ChEMBL document CHEMBL1938297, “Synthesis, radiofluorination and pharmacological evaluation of a fluoromethyl spirocyclic PET tracer for central σ1 receptors and comparison with fluoroalkyl homologs” (Bioorg Med Chem, 2012)

Columns and labels:
Femur [1] = assay: Biodistribution in CD1 mouse flushed femur at 300 kBq, iv after 60 mins by gamma counting; type: ADME, organism-based; details: in vivo, 1 h
Procedure, shortened: (§1)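 Female CD-1 mice received [18F]1 (300 kBq) i.v.; 3–6 animals per time point anesthetized at 5, 30, 60 or 120 min p.i., blood and urine collected, animals euthanized by cervical dislocation, organs dissected and weighed. Radioactivity counted in a calibrated gamma counter; % ID/g = tissue counts / initial dose counts / tissue weight; means with SD.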

Stomach [2] = assay: Biodistribution in CD1 mouse stomach at 300 kBq, iv after 120 mins by gamma counting; type: ADME, organism-based; details: in vivo, 2 h
Procedure, shortened: (§2)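 Female CD-1 mice received the 18F tracer iv at 300 kBq in 0.9% NaCl containing 5% ethanol; 3–6 animals per time point (5, 30, 60, 120 min p.i.). Animals anaesthetized, blood and urine collected, killed by cervical luxation, organs dissected and weighed, counted in calibrated gamma counter. %ID/g = tissue counts / initial dose counts / tissue weight; mean with SD.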

Mus musculus [3] = assay: Biodistribution in CD1 mouse small intestine at 300 kBq, iv after 120 mins by gamma counting; type: ADME, organism-based; details: in vivo, 2 h; procedure, shortened: as §2
Femur [4] = assay: Biodistribution in CD1 mouse femur at 300 kBq, iv after 120 mins by gamma counting; type: ADME, organism-based; details: in vivo, 2 h; procedure, shortened: as §1
Femur [5] = assay: Biodistribution in CD1 mouse flushed femur at 300 kBq, iv after 120 mins by gamma counting; type: ADME, organism-based; details: in vivo, 2 h; procedure, shortened: as §1
[6] = Chemical stability of the compound in 0.9% NaCl solution at pH 7.2 assessed as compound remaining after 2 hrs by radio-HPLC/TLC analysis; type: physicochemical; details: read-out: Stability
Procedure, shortened: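 Radiotracer incubated 120 min at 40 °C in 0.9% NaCl (pH 7.2), phosphate-saline (0.1 M sodium phosphate, 0.15 M NaCl, pH 7.2) or 0.01 M TRIS–HCl (pH 7.4 at 21 °C). Aliquots were taken at set times and analysed by radio-TLC on silica and by gradient radio-HPLC on RP-18 (MeCN/20 mM ammonium acetate, 254 nm), giving % unchanged tracer; n = 2.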

[7] = n-Octanol-phosphate-saline solution partition coefficient, log D of the compound at pH 7.2 by shake-flask method; type: physicochemical
Procedure, shortened: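 Shake-flask distribution of the radioligand between n-octanol and aqueous buffer at pH 7.2, either phosphate buffer or phosphate-saline; n = 3.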

Mus musculus [8] = assay: Biodistribution in CD1 mouse dorsolateral periaqueductal gray in brain saggital section at 24 MBq, iv at 45 mins by autoradiography; type: ADME, organism-based; details: in vivo, 0.75 h
Procedure, shortened: (§3)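 Female CD-1 mouse given [18F]1 (24 MBq) i.v. and sacrificed at 45 min. Brain hemispheres frozen in isopentane (−35 °C), cut into 12 µm sagittal cryosections, thaw-mounted, air-dried and exposed to 18F-sensitive storage phosphor screens. Anterior olfactory bulb served as nontarget region for target-to-nontarget ratios.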

Mus musculus [9] = assay: Biodistribution in CD1 mouse lateral periaqueductal gray in brain saggital section at 24 MBq, iv at 45 mins by autoradiography; type: ADME, organism-based; details: in vivo, 0.75 h
Procedure, shortened: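 Ex vivo autoradiography: female CD-1 mouse given 18F tracer iv (24 MBq), killed 45 min p.i.; brain hemispheres frozen in isopentane (−35 °C), 12 µm sagittal cryostat sections thaw-mounted, air-dried and exposed to 18F-sensitive phosphor screens. Regional uptake compared with anterior olfactory bulb as nontarget region (target-to-nontarget ratio).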

Mus musculus [10] = assay: Biodistribution in CD1 mouse anterior olfactory bulb in brain saggital section at 24 MBq, iv at 45 mins by autoradiography; type: ADME, organism-based; details: in vivo, 0.75 h; procedure, shortened: as §3
Blood [11] = assay: Biodistribution in CD1 mouse blood at 300 kBq, iv after 5 mins by gamma counting; type: ADME, organism-based; details: in vivo; procedure, shortened: as §1
Cerebellum [12] = assay: Biodistribution in CD1 mouse cerebellum at 300 kBq, iv after 5 mins by gamma counting; type: ADME, organism-based; details: in vivo; procedure, shortened: as §1
Heart [13] = assay: Biodistribution in CD1 mouse heart at 300 kBq, iv after 5 mins by gamma counting; type: ADME, organism-based; details: in vivo; procedure, shortened: as §2
Mus musculus [14] = assay: Biodistribution in CD1 mouse large intestine at 300 kBq, iv after 5 mins by gamma counting; type: ADME, organism-based; details: in vivo; procedure, shortened: as §2
Liver = assay: Biodistribution in CD1 mouse liver at 300 kBq, iv after 5 mins by gamma counting; type: ADME, organism-based; details: in vivo; procedure, shortened: as §2
Mus musculus [15] = assay: Biodistribution in CD1 mouse adrenals at 300 kBq, iv after 5 mins by gamma counting; type: ADME, organism-based, Adrenal gland; details: in vivo; procedure, shortened: as §1
Muscle tissue = assay: Biodistribution in CD1 mouse muscle at 300 kBq, iv after 5 mins by gamma counting; type: ADME, organism-based; details: in vivo; procedure, shortened: as §2
Femur [16] = assay: Biodistribution in CD1 mouse flushed femur at 300 kBq, iv after 5 mins by gamma counting; type: ADME, organism-based; details: in vivo; procedure, shortened: as §1
Mus musculus [17] = assay: Biodistribution in CD1 mouse eye at 300 kBq, iv after 5 mins by gamma counting; type: ADME, organism-based; details: in vivo; procedure, shortened: as §1
Mus musculus [18] = assay: Biodistribution in CD1 mouse fat at 300 kBq, iv after 5 mins by gamma counting; type: ADME, organism-based, Adipose tissue; details: in vivo; procedure, shortened: as §1
Blood [19] = assay: Biodistribution in CD1 mouse blood at 300 kBq, iv after 30 mins by gamma counting; type: ADME, organism-based; details: in vivo, 0.5 h; procedure, shortened: as §1
Brain = assay: Biodistribution in CD1 mouse brain at 300 kBq, iv after 30 mins by gamma counting; type: ADME, organism-based; details: in vivo, 0.5 h; procedure, shortened: as §1
Heart [20] = assay: Biodistribution in CD1 mouse heart at 300 kBq, iv after 30 mins by gamma counting; type: ADME, organism-based; details: in vivo, 0.5 h; procedure, shortened: as §2
Lung = assay: Biodistribution in CD1 mouse lung at 300 kBq, iv after 30 mins by gamma counting; type: ADME, organism-based; details: in vivo, 0.5 h; procedure, shortened: as §2
Stomach [21] = assay: Biodistribution in CD1 mouse stomach at 300 kBq, iv after 30 mins by gamma counting; type: ADME, organism-based; details: in vivo, 0.5 h; procedure, shortened: as §2
[22] = Biodistribution in CD1 mouse intestinal content at 300 kBq, iv after 30 mins by gamma counting; type: ADME, organism-based, Intestine; details: in vivo, 0.5 h; procedure, shortened: as §2
Kidney = assay: Biodistribution in CD1 mouse kidney at 300 kBq, iv after 30 mins by gamma counting; type: ADME, organism-based; details: in vivo, 0.5 h; procedure, shortened: as §2
[23] = Biodistribution in CD1 mouse urine at 300 kBq, iv after 30 mins by gamma counting; type: ADME, organism-based; details: in vivo, 0.5 h
Procedure, shortened: (§4)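 Female CD-1 mice received 300 kBq of the radiotracer i.v.; 3–6 animals per time point were anaesthetised at 5, 30, 60 or 120 min p.i. Blood and urine were collected, animals were killed by cervical dislocation, and organs were dissected and weighed. Activity was counted in a calibrated gamma counter and expressed as % injected dose per g wet tissue, mean with SD.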

Spleen [24] = assay: Biodistribution in CD1 mouse spleen at 300 kBq, iv after 30 mins by gamma counting; type: ADME, organism-based; details: in vivo, 0.5 h; procedure, shortened: as §2
Mus musculus [25] = assay: Biodistribution in CD1 mouse gonads at 300 kBq, iv after 30 mins by gamma counting; type: ADME, organism-based, Gonad; details: in vivo, 0.5 h; procedure, shortened: as §1
Cerebellum [26] = assay: Biodistribution in CD1 mouse cerebellum at 300 kBq, iv after 60 mins by gamma counting; type: ADME, organism-based; details: in vivo, 1 h; procedure, shortened: as §1
Heart [27] = assay: Biodistribution in CD1 mouse heart at 300 kBq, iv after 60 mins by gamma counting; type: ADME, organism-based; details: in vivo, 1 h; procedure, shortened: as §2
Stomach [28] = assay: Biodistribution in CD1 mouse stomach at 300 kBq, iv after 60 mins by gamma counting; type: ADME, organism-based; details: in vivo, 1 h; procedure, shortened: as §2
Urinary bladder = assay: Biodistribution in CD1 mouse bladder at 300 kBq, iv after 60 mins by gamma counting; type: ADME, organism-based; details: in vivo, 1 h; procedure, shortened: as §1
Spleen [29] = assay: Biodistribution in CD1 mouse spleen at 300 kBq, iv after 60 mins by gamma counting; type: ADME, organism-based; details: in vivo, 1 h; procedure, shortened: as §2
Mus musculus [30] = assay: Biodistribution in CD1 mouse thymus at 300 kBq, iv after 60 mins by gamma counting; type: ADME, organism-based; details: in vivo, 1 h; procedure, shortened: as §4
Pancreas = assay: Biodistribution in CD1 mouse pancreas at 300 kBq, iv after 60 mins by gamma counting; type: ADME, organism-based; details: in vivo, 1 h; procedure, shortened: as §2

For [18F]CC1OC2(CCN(Cc3ccccc3)CC2)c2ccccc21 (configuration not stated), the Drug uptake (Femur [1]) was 1.18 % ID/g, the Drug uptake (Stomach [2]) was 1.9 % ID/g and the Drug uptake (Mus musculus [3]) was 25.9 % ID/g. The Drug uptake (Femur [4]) was 1.92 % ID/g, the Drug uptake (Femur [5]) was 1.29 % ID/g and the remaining at 2 h [6] was 96.9%. For the same compound, the logD [7] was 2.39, the Drug uptake (Mus musculus [8]) was “Active” and the Drug uptake (Mus musculus [9]) was “Active”. For the same compound, the Drug uptake (Mus musculus [10]) was “Active”, the Drug uptake (Blood [11]) was 0.73 % ID/g and the Drug uptake (Cerebellum [12]) was 8.2 % ID/g. The Drug uptake (Heart [13]) was 7.33 % ID/g, the Drug uptake (Mus musculus [14]) was 0.91 % ID/g and the Drug uptake (Liver) was 5.31 % ID/g. For the same compound, the Drug uptake (Mus musculus [15]) was 13.29 % ID/g, the Drug uptake (Muscle tissue) was 2.12 % ID/g and the Drug uptake (Femur [16]) was 2.09 % ID/g. It also gave a Drug uptake (Mus musculus [17]) of 1.89 % ID/g, a Drug uptake (Mus musculus [18]) of 1.12 % ID/g and a Drug uptake (Blood [19]) of 0.35 % ID/g. For the same compound, the Drug uptake (Brain) was 4.56 % ID/g, the Drug uptake (Heart [20]) was 4.57 % ID/g and the Drug uptake (Lung) was 8.3 % ID/g. For the same compound, the Drug uptake (Stomach [21]) was 3.52 % ID/g, the Drug uptake [22] was 0.4 % ID/g and the Drug uptake (Kidney) was 9.61 % ID/g. It also gave a Drug uptake [23] of 46.35 % ID/g, a Drug uptake (Spleen [24]) of 8.85 % ID/g and a Drug uptake (Mus musculus [25]) of 4.75 % ID/g. It also gave a Drug uptake (Cerebellum [26]) of 4.27 % ID/g, a Drug uptake (Heart [27]) of 2.96 % ID/g and a Drug uptake (Stomach [28]) of 1.77 % ID/g. For the same compound, the Drug uptake (Urinary bladder) was 1.42 % ID/g, the Drug uptake (Spleen [29]) was 5.3 % ID/g and the Drug uptake (Mus musculus [30]) was 2.5 % ID/g. For the same compound, the Drug uptake (Pancreas) was 9.27 % ID/g.
